Laboratory results: paper PMC5952261 (ACS Infectious Diseases, 2018)
Values after ≈ are worked out from the molar mass of the structure shown. Positions of bridges follow the written chain, without caps; N, C: chain ends. Non-standard residues stand in square brackets, D forms with d. Residues, ends and D or L forms follow the SMILES beside them. *: point of attachment. X1 = CC[C@H](C)CCCCC(=O)*; Dab = NCC[C@H](N)C(=O)O

Legend:
[1] = tested on: P. aeruginosa FADDI-PA091; experiment: MIC in CAMHB; assay type: cell-based, Pseudomonas aeruginosa; conditions: polymyxin susceptible, 10^6 CFU/mL, 18 h, 37 °C, visible growth
[2] = tested on: P. aeruginosa FADDI-PA002; experiment: MIC in CAMHB; assay type: cell-based, Pseudomonas aeruginosa; conditions: polymyxin susceptible, 10^6 CFU/mL, 18 h, 37 °C, visible growth
[3] = tested on: P. aeruginosa FADDI-PA066; experiment: Impact of sputum biomolecules on lipopeptide activity in CAMHB; assay type: cell-based, Pseudomonas aeruginosa; conditions: lipopeptide 2 mg/L, 3 h, colony counts; for impact of F-actin/DNA on antibacterial activity: F-actin/DNA 125 mg/L; for impact of mucin on antibacterial activity: mucin 125 mg/L (50% (w/v)); for impact of phospholipids on antibacterial activity: phospholipids 125 mg/L
Method in brief: (§1)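 Mid-log cultures (OD500 0.4–0.6; 37 °C, 180 rpm) were diluted to OD ~0.05 in CAMHB. Test compound at 2 mg/L was coincubated for 3 h in 24-well plates with one biomolecule at 125 mg/L: F-actin/DNA, DNA, mucin, phospholipids, surfactant or LPS. Samples were spiral-plated and incubated overnight at 37 °C, and colonies were counted automatically. Detection limit 10 CFU/mL.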

[4] = tested on: P. aeruginosa FADDI-PA062; experiment: MIC in CAMHB; assay type: cell-based, Pseudomonas aeruginosa; conditions: polymyxin resistant, 10^6 CFU/mL, 18 h, 37 °C, visible growth
[5] = tested on: P. aeruginosa FADDI-PA093; experiment: MIC in CAMHB; assay type: cell-based, Pseudomonas aeruginosa; conditions: polymyxin resistant, 10^6 CFU/mL, 18 h, 37 °C, visible growth
[6] = tested on: P. aeruginosa FADDI-PA020; experiment: Impact of sputum biomolecules on lipopeptide activity in CAMHB; assay type: cell-based, Pseudomonas aeruginosa; conditions: lipopeptide 2 mg/L, 3 h, colony counts; for impact of DNA on antibacterial activity: DNA 125 mg/L; for impact of F-actin/DNA on antibacterial activity: F-actin/DNA 125 mg/L
Method in brief: as §1

mucin = conditions: dialysis; ref Huang et al., 32; cited from earlier work
[7] = tested on: P. aeruginosa FADDI-PA021; experiment: Impact of sputum biomolecules on lipopeptide activity in CAMHB; assay type: cell-based, Pseudomonas aeruginosa; conditions: lipopeptide 2 mg/L, 3 h, colony counts; for impact of DNA on antibacterial activity: DNA 125 mg/L; for impact of F-actin/DNA on antibacterial activity: F-actin/DNA 125 mg/L
Method in brief: as §1

[8] = tested on: P. aeruginosa FADDI-PA060; experiment: MIC in CAMHB; assay type: cell-based, Pseudomonas aeruginosa; conditions: polymyxin resistant, 10^6 CFU/mL, 18 h, 37 °C, visible growth
[9] = tested on: polymyxin-sensitive P. aeruginosa isolates; experiment: MIC in CAMHB, panel summary; assay type: cell-based, Pseudomonas aeruginosa; conditions: range over the panel of Table 1, CAMHB
[10] = tested on: P. aeruginosa FADDI-PA068; experiment: MIC in CAMHB; assay type: cell-based, Pseudomonas aeruginosa; conditions: polymyxin resistant, 10^6 CFU/mL, 18 h, 37 °C, visible growth
[11] = tested on: P. aeruginosa FADDI-PA025; experiment: MIC in CAMHB; assay type: cell-based, Pseudomonas aeruginosa; conditions: polymyxin susceptible, 10^6 CFU/mL, 18 h, 37 °C, visible growth
[12] = tested on: P. aeruginosa FADDI-PA001; experiment: MIC in CAMHB; assay type: cell-based, Pseudomonas aeruginosa; conditions: polymyxin susceptible, 10^6 CFU/mL, 18 h, 37 °C, visible growth
P. aeruginosa ATCC 27853 = experiment: MIC in CAMHB; assay type: cell-based, Pseudomonas aeruginosa; conditions: polymyxin susceptible, 10^6 CFU/mL, 18 h, 37 °C, visible growth
[13] = tested on: P. aeruginosa CF isolate FADDI-PA066; experiment: Cell viability, planktonic growth in artificial sputum media; assay type: cell-based, Pseudomonas aeruginosa; conditions: up to 128 mg/L
[14] = tested on: P. aeruginosa FADDI-PA038; experiment: MIC in CAMHB; assay type: cell-based, Pseudomonas aeruginosa; conditions: polymyxin susceptible, 10^6 CFU/mL, 18 h, 37 °C, visible growth
[15] = tested on: P. aeruginosa FADDI-PA070; experiment: MIC in CAMHB; assay type: cell-based, Pseudomonas aeruginosa; conditions: polymyxin resistant, 10^6 CFU/mL, 18 h, 37 °C, visible growth
[16] = tested on: P. aeruginosa FADDI-PA066; experiment: MIC in CAMHB; assay type: cell-based, Pseudomonas aeruginosa; conditions: polymyxin resistant CF isolate, 10^6 CFU/mL, 18 h, 37 °C, visible growth
[17] = tested on: P. aeruginosa FADDI-PA065; experiment: MIC in CAMHB; assay type: cell-based, Pseudomonas aeruginosa; conditions: polymyxin resistant, 10^6 CFU/mL, 18 h, 37 °C, visible growth
[18] = tested on: P. aeruginosa FADDI-PA069; experiment: MIC in CAMHB; assay type: cell-based, Pseudomonas aeruginosa; conditions: polymyxin resistant, 10^6 CFU/mL, 18 h, 37 °C, visible growth
[19] = tested on: P. aeruginosa FADDI-PA022; experiment: MIC in CAMHB; assay type: cell-based, Pseudomonas aeruginosa; conditions: polymyxin susceptible, 10^6 CFU/mL, 18 h, 37 °C, visible growth
[20] = tested on: P. aeruginosa FADDI-PA092; experiment: MIC in CAMHB; assay type: cell-based, Pseudomonas aeruginosa; conditions: polymyxin resistant, 10^6 CFU/mL, 18 h, 37 °C, visible growth
[21] = tested on: P. aeruginosa FADDI-PA066; experiment: Transmission electron microscopy of cells growing in biofilm; assay type: cell-based, Pseudomonas aeruginosa; conditions: 1× MIC (colistin 128 mg/L; octapeptin A3 16 mg/L), 1 h, 37 °C

In the case of `CC[C@H](C)CCCCC(=O)N[C@@H](CCN)C(=O)N[C@H](C(=O)N[C@@H](CCN)C(=O)N[C@H]1CCNC(=O)[C@H]([C@@H](C)O)NC(=O)[C@H](CCN)NC(=O)[C@H](CCN)NC(=O)[C@H](CC(C)C)NC(=O)[C@@H](Cc2ccccc2)NC(=O)[C@H](CCN)NC1=O)[C@@H](C)O` [polymyxin B] (X1-[Dab]T[Dab][Dab][Dab][dF]L[Dab][Dab]T; lactam 4-C (inferred); N-terminus assumed), the minimum inhibitory concentration [1] is reported as 1 µg/mL (≈ 0.831 µM), the minimum inhibitory concentration [2] is reported as 0.5 µg/mL (≈ 0.415 µM) and the “impact of F-actin/DNA on antibacterial activity” value (“impact of F-actin/DNA” for short) [3] is reported as “marginally inhibited”. For the same compound, the “impact of mucin on antibacterial activity” value [3] was “not noticeable”, the “impact of phospholipids on antibacterial activity” value [3] was “not discernible” and the minimum inhibitory concentration [4] was over 32 µg/mL. The minimum inhibitory concentration [5] was 32 µg/mL (≈ 26.6 µM), the “impact of DNA on antibacterial activity” value [6] was “marginally impacted” and the “impact of F-actin/DNA” value [6] was “only marginally affected”. The binding to mucin (mucin) was “avidly bind”, the “impact of DNA on antibacterial activity” value [7] was “marginally impacted” and the “impact of F-actin/DNA” value [7] was “inhibited”. The minimum inhibitory concentration [8] was over 128 µg/mL, the “MICs against the polymyxin-sensitive isolates” value [9] was 0.25 to 4 mg/L and the minimum inhibitory concentration [10] was over 32 µg/mL. It also gave a minimum inhibitory concentration [11] of 2 µg/mL (≈ 1.66 µM), a minimum inhibitory concentration [12] of 0.5 µg/mL (≈ 0.415 µM) and a minimum inhibitory concentration (P. aeruginosa ATCC 27853) of 0.5 µg/mL (≈ 0.415 µM). For the same compound, the “activity (reduction of cell viability), in words” value [13] was “inactive even at 128 mg/L”, the minimum inhibitory concentration [14] was 1 µg/mL (≈ 0.831 µM) and the minimum inhibitory concentration [15] was over 32 µg/mL. The minimum inhibitory concentration [16] was 32 µg/mL (≈ 26.6 µM), the minimum inhibitory concentration [17] was over 32 µg/mL and the minimum inhibitory concentration [18] was over 32 µg/mL. For the same compound, the minimum inhibitory concentration [19] was 1 µg/mL (≈ 0.831 µM).
With `CC[C@H](C)CCCCC(=O)N[C@@H](CCN)C(=O)N[C@H](C(=O)N[C@@H](CCN)C(=O)N[C@H]1CCNC(=O)[C@H]([C@@H](C)O)NC(=O)[C@H](CCN)NC(=O)[C@H](CCN)NC(=O)[C@H](CC(C)C)NC(=O)[C@@H](CC(C)C)NC(=O)[C@H](CCN)NC1=O)[C@@H](C)O` [colistin] (X1-[Dab]T[Dab][Dab][Dab][dL]L[Dab][Dab]T; lactam 4-C (inferred); N-terminus assumed) the minimum inhibitory concentration [1] was 0.5 µg/mL (≈ 0.428 µM), the minimum inhibitory concentration [2] was 0.25 µg/mL (≈ 0.214 µM) and the “impact of F-actin/DNA” value [3] was “no impact”. The “impact of mucin on antibacterial activity” value [3] was “not noticeable”, the “impact of phospholipids on antibacterial activity” value [3] was “not discernible” and the “impact of DNA on antibacterial activity” value [6] was “marginally impacted”. The “impact of F-actin/DNA” value [6] was “only marginally affected”, the binding to mucin (mucin) was “avidly bind” and the “impact of DNA on antibacterial activity” value [7] was “marginally impacted”. For the same compound, the “impact of F-actin/DNA” value [7] was “inhibited”, the minimum inhibitory concentration [20] was 16 µg/mL (≈ 13.7 µM) and the “MICs against the polymyxin-sensitive isolates” value [9] was 0.25 to 4 mg/L. It also gave a minimum inhibitory concentration [11] of 2 µg/mL (≈ 1.71 µM), a minimum inhibitory concentration [12] of 0.5 µg/mL (≈ 0.428 µM) and a minimum inhibitory concentration (P. aeruginosa ATCC 27853) of 1 µg/mL (≈ 0.855 µM). The “activity (reduction of cell viability), in words” value [13] was “inactive even at 128 mg/L”, the minimum inhibitory concentration [14] was 1 µg/mL (≈ 0.855 µM) and the minimum inhibitory concentration [16] was over 128 µg/mL. The “effect on bacterial outer membrane (TEM)” value [21] was “blebbing effect with vesicular protrusions from the outer membrane” and the minimum inhibitory concentration [19] was 1 µg/mL (≈ 0.855 µM).
